Experimental data of several laboratories.
Compare with care: the assays were run in different laboratories. pIC50: −log10 of the molar value.

The pIC50 of `O=c1c(O[C@@H]2O[C@H](CO)[C@@H](O)[C@H](O)[C@H]2O)c(-c2ccc(O)cc2)oc2cc(O)cc(O)c12` is reported as 4.44 (HCT-116; cell growth or viability, WST-1).
`Cl.Cl.O=C(CCN1CCCCC1)c1ccc(-c2ccc(C(=O)CCN3CCCCC3)cc2)cc1` gave an AUC(0-t) of 978 ng·h/mL (Sprague-Dawley rat, plasma; oral, 100 mg/kg).
`CC(C)(C)[C@H](NC(=O)[C@H](CCONC(=N)N)NC(=O)Cc1ccc(CNC(=N)N)cc1)C(=O)N[C@@H](CCONC(=N)N)C(=O)NCc1ccc(C(=N)N)cc1` gave an AUC(0-t) of 2090 ng·h/mL (male Sprague-Dawley rat, plasma; intravenous, 1 mg/kg).
`OC[C@@H](O)[C@@H](O)[C@H](O)[C@H](O)CO` gave a Papp A→B of 0.249 ×10⁻⁶ cm/s (Caco-2).
For `CC[C@@H]1CN2CCc3c([nH]c4cccc(OC)c34)[C@H]2C[C@@H]1/C(=C\OC)C(=O)OC`, the Papp A→B was 14.2 cm/s (Caco-2; pH 7.4).
`O=C([O-])C(=O)[O-].[NH-][C@@H]1CCCC[C@H]1[NH-].[Pt+4]` (relative stereo) has an AUC(0-inf) of 2540 ng·h/mL (rat, plasma; intravenous, 5 mg/kg).
For `N=c1c2c(-c3ccccc3)c(-c3ccccc3)n(Cc3ccccc3)c2ncn1[C@H]1CC[C@H](O)CC1`, the Cmax was 785 ng/mL (female minipig, plasma; oral, 2.5 mg/kg, single dose).
For `O=C(Nc1ccc2c(c1)B(O)OC2)c1ccc(Oc2ccccc2)cc1`, the Papp was 0.82 ×10⁻⁶ cm/s (PAMPA; 200 µM, 5 h, pH 7.4).
`COC(=O)C(NC(=O)c1cn(CCCCCF)c2ccccc12)C(C)(C)C` (centres unmarked) gave an AUC(0-t) of 37.7 ng·h/mL (male Sprague-Dawley rat, plasma; subcutaneous, 200 µg/kg).
For `CCCCCCCCCCCC(=O)NC(C)(C)C(=O)N1CCC[C@H]1C(=O)NC(C)(C)C(=O)NC(C)(C)C(=O)N1CCC[C@H]1C(=O)NC(C)(C)C(=O)NC(C)(C)C(=O)N1CCC[C@H]1C(=O)N[C@@H](C)C(=O)NC(C)(C)C(=O)NCCC(=O)N[C@@H](C)C(=O)NC(C)(C)C(=O)NC(C)(C)C(=O)NCCC(=O)NC(C)(C)C(=O)NC(C)(C)C(=O)NC(C)(C)C(=O)N[C@@H](C)C(=O)NCCC(=O)O`, the pIC50 was 6.00 (HCT-116; cell growth or viability, MTT; 24 h).
`CN(C)C(=O)Oc1cc(OC(=O)N(C)C)cc(-c2cc3ccc(O)cc3o2)c1` has an AUC(0-t) of 589 ng·h/mL (male rat, plasma; intravenous, 5 mg/kg).
